Experimental data published in PubChem BioAssay AID651654 (Broad Institute, 2012).
Values joined by “and” are separate entries in the source; they are usually repeats but may differ in a detail not shown here. Equal entries are not always repeated. The whole screen tested about 360,000 compounds, of which about 740 (0.21%) were called active.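 How the source made its calls: active means mean lysis activity across replicates of at least 80%, whatever share of replicates individually reach that level; inactive means mean lysis activity below 80%.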 The entries come from a sample that favours actives as a whole. The source holds several records for some structures; these can differ, active in one and inactive in another.

experiment: Cryptococcus neoformans cell lysis inducers, primary screen, AK release luminescence, single concentration (AID 651654); conditions: C. neoformans lysis, adenylate kinase release luminescence, 4 h; at 15 µM; stronger effect = higher value; normalised: neutral wells 0, clomiphene wells 100
Procedure, shortened: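 Material: C. neoformans cells | Amount: Yeast cell density of 5 × 10^6 cells/mL | Medium: Fresh YPD growth medium | Dosing: Single dose | Times: Static 4 h at 37 °C with compound, 1 h detection | Detection: AK luminescence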

With `C[C@H](CO)N1C[C@H](C)[C@@H](CN(C)C(=O)c2cccc(F)c2)Oc2cc(-c3cncnc3)ccc2S1(=O)=O` as the molecule, how does the lysis activity read?
The lysis activity was 4.59% (inactive) and 104% (active) and -0.371% (inactive).

With `C[C@H]1CN([C@@H](C)CO)C(=O)c2cccc(NC(=O)Nc3ccccc3)c2O[C@@H]1CN(C)S(C)(=O)=O` as the molecule, how does the lysis activity read?
The lysis activity was 0.333% (inactive).

With `CCCC#Cc1cnc2c(c1)C(=O)N([C@H](C)CO)C[C@H](C)[C@H](CN(C)C(=O)c1cnccn1)O2` as the molecule, how does the lysis activity read?
Its lysis activity is -1.04% (inactive).

With `O=C(C[C@@H]1C[C@@H]2c3cc(NS(=O)(=O)c4ccc(F)cc4)ccc3O[C@@H]2[C@@H](CO)O1)NCc1ccncc1` as the molecule, how does the lysis activity read?
The lysis activity was -3.62% (inactive).

Which lysis activity does the source give for `Cc1noc(C)c1S(=O)(=O)Nc1ccc2c(c1)CC(=O)N([C@@H](C)CO)C[C@H](C)[C@@H](CN(C)S(=O)(=O)c1cn(C)cn1)O2` here?
The lysis activity was 117% (active).

With `CCN1[C@@H]2c3ccc(C4=CCCC4)c(=O)n3C[C@@H]2[C@@H](CO)[C@@H]1C(=O)NCc1ccccn1` as the molecule, how does the lysis activity read?
The lysis activity was 1.37% (inactive).

Which lysis activity does the source give for `CCCNC(=O)N1C[C@H](C)[C@@H](OC)CN(C)C(=O)c2ccc(NS(C)(=O)=O)cc2OC[C@@H]1C` here?
The lysis activity was 0.827% (inactive).

Which lysis activity does the source give for `CCCNC(=O)Nc1ccc2c(c1)OC[C@H](C)N(Cc1ccccc1)C[C@H](C)[C@H](OC)CN(C)C2=O` here?
Its lysis activity is -0.367% (inactive).

Which lysis activity does the source give for `COCC(=O)N(C)C[C@H]1Oc2cc(C#C[C@@H](C)O)ccc2S(=O)(=O)N([C@H](C)CO)C[C@H]1C` here?
Its lysis activity is 9.52% (inactive).

For `N#C[C@@H]1[C@@H](c2ccc(-c3ccccc3)cc2)[C@@H](CO)N1C(=O)Cc1ccccc1`, which lysis activity is on record?
The lysis activity was 0.072% (inactive).

With `COc1ccc(S(=O)(=O)N(C)C[C@H]2Oc3ccc(NC(=O)Nc4c(C)noc4C)cc3C(=O)N([C@H](C)CO)C[C@H]2C)cc1` as the molecule, how does the lysis activity read?
The lysis activity was -3.44% (inactive).

For `COc1cccc(S(=O)(=O)N2C[C@@H](O)COC[C@H]3O[C@@H](CC(=O)N4CCOCC4)CC[C@@H]32)c1`, which lysis activity is on record?
The lysis activity was 2.85% (inactive).

With `CCCN(C)C[C@H]1OCCCC[C@H](C)Oc2ccc(NS(=O)(=O)c3ccc(C)cc3)cc2C(=O)N([C@@H](C)CO)C[C@H]1C` as the molecule, how does the lysis activity read?
The lysis activity was -0.143% (inactive).

Which lysis activity does the source give for `Cc1ccc(S(=O)(=O)N[C@@H]2CC[C@H](CCNC(=O)C3CCOCC3)O[C@@H]2CO)cc1` here?
Its lysis activity is -6.3% (inactive).

Which lysis activity does the source give for `CO[C@H]1CN(C)C(=O)c2ccc(NC(=O)Cc3ccccc3)cc2OC[C@@H](C)N(C(C)=O)C[C@H]1C` here?
The lysis activity was 69.9% (inactive).

Which lysis activity does the source give for `C[C@H]1CN([C@@H](C)CO)C(=O)c2cc(NS(=O)(=O)c3cn(C)cn3)ccc2O[C@H]1CN(C)CC1CCCCC1` here?
Its lysis activity is -5.59% (inactive).

With `COC(=O)C[C@@H]1CC[C@@H]2[C@H](COc3ccc(NC(=O)Nc4cccc(F)c4)cc3C(=O)N2C)O1` as the molecule, how does the lysis activity read?
Its lysis activity is 5.11% (inactive).

For `COc1ccc(C2=Nc3ccccc3NC(=O)C2N(C(=O)c2cc3ccccc3[nH]2)c2ccccc2)cc1` (centres undefined), which lysis activity is on record?
Its lysis activity is 101% (active).

For `C[C@@H]1CN([C@H](C)CO)C(=O)CCCn2nncc2CO[C@@H]1CN(C)C`, which lysis activity is on record?
The lysis activity was -1.91% (inactive).

With `Cc1noc(C)c1S(=O)(=O)Nc1ccc2c(c1)C(=O)N([C@H](C)CO)C[C@@H](C)[C@@H](CN(C)Cc1ccccc1)OCCCC[C@@H](C)O2` as the molecule, how does the lysis activity read?
The lysis activity was 0.357% (inactive).

With `CC(=O)N1[C@H](CN(CC2CCC2)C(=O)CN(C)C)[C@@H](c2ccccc2)[C@@H]1CO` as the molecule, how does the lysis activity read?
Its lysis activity is -2.74% (inactive).

For `C/C=C/c1cnc2c(c1)C(=O)N([C@@H](C)CO)C[C@@H](C)[C@H](CN(C)Cc1cncnc1)O2`, which lysis activity is on record?
The lysis activity was -1.92% (inactive).

With `C[C@@H]1CN([C@@H](C)CO)S(=O)(=O)c2ccc(C#Cc3ccc(F)cc3)cc2O[C@H]1CN(C)C(=O)NC1CCCC1` as the molecule, how does the lysis activity read?
The lysis activity was 81.9% (active).

With `CCNC(=O)C[C@@H]1CC[C@H]2[C@@H](COc3ccc(NC(=O)c4ccccc4Cl)cc3C(=O)N2C)O1` as the molecule, how does the lysis activity read?
The lysis activity was 13.7% (inactive).

For `CO[C@@H]1CN(C)C(=O)c2cc(NC(=O)Nc3cccc(F)c3)ccc2OC[C@H](C)N(C)C[C@@H]1C`, which lysis activity is on record?
The lysis activity was 98.7% (active).

For `C[C@H](CO)N1C[C@H](C)[C@@H](CN(C)Cc2ccc(C(=O)Nc3ccccc3N)cc2)Oc2c(NC(=O)C3CC3)cccc2C1=O`, which lysis activity is on record?
The lysis activity was -0.959% (inactive).

With `O=C(NCc1cccc(F)c1)[C@H]1[C@H](CO)[C@H]2Cn3c(cccc3=O)[C@@H]1N2` as the molecule, how does the lysis activity read?
Its lysis activity is 0.27% (inactive).

Which lysis activity does the source give for `CO[C@H]1CN(C)C(=O)c2ccc(NC(=O)C3CC3)cc2OC[C@@H](C)N(Cc2ccc(F)cc2)C[C@@H]1C` here?
The lysis activity was 95.3% (active).

For `C[C@H](NC(=O)C[C@@H]1C=C[C@H](NC(=O)CN2CCOCC2)[C@H](CO)O1)c1ccccc1`, which lysis activity is on record?
Its lysis activity is 131% (active).

Which lysis activity does the source give for `C[C@@H]1CN([C@H](C)CO)C(=O)c2cc(C#CC3CCCC3)cnc2O[C@H]1CN(C)S(C)(=O)=O` here?
The lysis activity was -1.11% (inactive).

Which lysis activity does the source give for `CCCC#Cc1ccc2c(c1)O[C@@H](CN(C)C(=O)c1cccnc1)[C@H](C)CN([C@H](C)CO)S2(=O)=O` here?
Its lysis activity is -4.36% (inactive).

With `O=C(Nc1ccc(F)cc1)N1C[C@H]2[C@@H](c3ccccc31)[C@@H](CO)N2Cc1cocn1` as the molecule, how does the lysis activity read?
The lysis activity was 94.8% (active).

Which lysis activity does the source give for `CO[C@H]1CN(C)C(=O)c2cc(NC(=O)Nc3cccc(F)c3)ccc2OC[C@@H](C)N(C)C[C@@H]1C` here?
The lysis activity was 7.44% (inactive).

Which lysis activity does the source give for `CNC[C@H]1Oc2ccc(NS(=O)(=O)c3ccc(F)cc3)cc2C(=O)N([C@@H](C)CO)C[C@@H]1C` here?
The lysis activity was 3.02% (inactive).

For `O=C(C[C@H]1CC[C@H](NC(=O)C2CCC2)[C@@H](CO)O1)Nc1nccs1`, which lysis activity is on record?
Its lysis activity is 5.79% (inactive).

Which lysis activity does the source give for `Cc1cccc(CN(C)C[C@@H]2OCc3cn(nn3)CCCC(=O)N([C@@H](C)CO)C[C@H]2C)c1` here?
Its lysis activity is -1.37% (inactive).

For `Cc1ccc(OCC(=O)NC(C)c2ccccc2)cc1C` (centres undefined), which lysis activity is on record?
Its lysis activity is 204% (active).

With `CO[C@@H]1CN(C)C(=O)c2ccc(NC(=O)C3CC3)cc2OC[C@@H](C)N(CC2CCOCC2)C[C@H]1C` as the molecule, how does the lysis activity read?
The lysis activity was 61.5% (inactive).

Which lysis activity does the source give for `COc1cccc(S(=O)(=O)N(C)C[C@@H]2Oc3ncc(-c4cccc(C(=O)N(C)C)c4)cc3C(=O)N([C@H](C)CO)C[C@@H]2C)c1` here?
The lysis activity was 2.06% (inactive).

Which lysis activity does the source give for `CO[C@@H](CN(C)C(=O)c1cnccn1)[C@@H](C)CN([C@@H](C)CO)S(=O)(=O)c1ccc(F)cc1` here?
Its lysis activity is 59.1% (inactive).

With `C[C@@H]1CCCCO[C@H](CN(C)C(=O)Nc2ccc(C(F)(F)F)cc2)[C@@H](C)CN([C@@H](C)CO)C(=O)c2cc(NC(=O)Nc3cccc4ccccc34)ccc2O1` as the molecule, how does the lysis activity read?
The lysis activity was -0.038% (inactive).

For `C[C@@H]1CN([C@@H](C)CO)S(=O)(=O)c2ccc(C#Cc3ccc(F)cc3)cc2O[C@@H]1CN(C)CC1CC1`, which lysis activity is on record?
Its lysis activity is 0.211% (inactive).

With `O=C(C[C@@H]1CC[C@H](NC(=O)Nc2ccc(F)cc2)[C@H](CO)O1)NCc1ccccn1` as the molecule, how does the lysis activity read?
Its lysis activity is -0.684% (inactive).

With `CNC(=O)C[C@H]1CC[C@H]2[C@H](COc3ccc(NC(=O)c4cc(C)on4)cc3C(=O)N2C)O1` as the molecule, how does the lysis activity read?
Its lysis activity is 83.7% (active).

For `CN1c2ccc(C3=CCCCC3)cc2[C@H]2[C@H](CCN2S(=O)(=O)c2ccccc2)[C@@H]1CO`, which lysis activity is on record?
Its lysis activity is 0.27% (inactive).

Which lysis activity does the source give for `C[C@@H]1CN([C@@H](C)CO)S(=O)(=O)c2ccc(-c3ccc(C(=O)N(C)C)cc3)cc2O[C@@H]1CN(C)C(=O)Cc1ccccn1` here?
Its lysis activity is 0.616% (inactive).

For `COc1ccc(S(=O)(=O)N(C)C[C@@H]2Oc3ccc(NC(=O)Nc4c(C)noc4C)cc3C(=O)N([C@H](C)CO)C[C@@H]2C)cc1`, which lysis activity is on record?
Its lysis activity is -0.689% (inactive) and -2.77% (inactive).

Which lysis activity does the source give for `COc1ccc(NC(=O)Nc2ccc3c(c2)C(=O)N([C@H](C)CO)C[C@@H](C)[C@H](CN(C)C(=O)Nc2ccc(C(F)(F)F)cc2)OCCCC[C@@H](C)O3)cc1` here?
The lysis activity was 1.63% (inactive).

With `C[C@H](CO)N1C[C@H](C)[C@H](CN(C)C)Oc2ncc(C#Cc3ccc(F)cc3)cc2C1=O` as the molecule, how does the lysis activity read?
The lysis activity was 5.93% (inactive) and 8.34% (inactive).

For `CCCNC(=O)N1[C@@H]2Cn3c(ccc(-c4ccc(OC)cc4)c3=O)[C@H]1[C@@H](C(=O)NC1CCC1)[C@@H]2CO`, which lysis activity is on record?
The lysis activity was 0.95% (inactive).

Which lysis activity does the source give for `Cc1ccccc1CN(C)C[C@H]1OCc2cn(nn2)CCCC(=O)N([C@@H](C)CO)C[C@H]1C` here?
The lysis activity was 96.6% (active).

With `C[C@@H]1CN([C@@H](C)CO)C(=O)c2cc(NS(=O)(=O)c3cn(C)cn3)ccc2O[C@@H](C)CCCCO[C@@H]1CN(C)Cc1ccncc1` as the molecule, how does the lysis activity read?
Its lysis activity is -2.55% (inactive).

Which lysis activity does the source give for `COc1ccc(S(=O)(=O)Nc2ccc3c(c2)C(=O)N([C@@H](C)CO)C[C@H](C)[C@@H](CN(C)C(=O)Nc2ccc4c(c2)OCO4)OCCCC[C@@H](C)O3)cc1` here?
Its lysis activity is 49.4% (inactive).

With `O=C(C[C@@H]1CC[C@@H]2[C@H](COC[C@H](O)CN2Cc2cccc(-c3ccncc3)c2)O1)N1CCOCC1` as the molecule, how does the lysis activity read?
The lysis activity was -0.0585% (inactive).

For `O=C(C[C@H]1C=C[C@H](NS(=O)(=O)c2ccc(F)cc2)[C@H](CO)O1)NCc1ccncn1`, which lysis activity is on record?
Its lysis activity is -3.14% (inactive).

For `CO[C@@H]1CN(C)C(=O)c2ccc(NC(=O)Nc3c(C)noc3C)cc2OC[C@@H](C)NC[C@H]1C`, which lysis activity is on record?
The lysis activity was -0.469% (inactive).

For `O=C(C[C@@H]1C=C[C@@H](NC(=O)c2ccc3c(c2)OCO3)[C@H](CO)O1)NC1Cc2ccccc2C1`, which lysis activity is on record?
The lysis activity was 1.22% (inactive).

For `N#C[C@H]1[C@H](c2ccc(-c3ccccc3)cc2)[C@@H](CO)N1C(=O)Cc1ccccc1`, which lysis activity is on record?
The lysis activity was 0.774% (inactive).

Which lysis activity does the source give for `Cc1ccc(S(=O)(=O)Nc2ccc3c(c2)C(=O)N([C@H](C)CO)C[C@@H](C)[C@@H](CN(C)S(C)(=O)=O)OCCCC[C@@H](C)O3)cc1` here?
The lysis activity was -3.44% (inactive).

For `C[C@H](CO)N1C[C@H](C)[C@@H](CN(C)C(=O)C2CCOCC2)Oc2cc(-c3ccc(C(=O)N(C)C)cc3)ccc2S1(=O)=O`, which lysis activity is on record?
The lysis activity was -2.86% (inactive).

With `C[C@@H](NC(=O)C[C@H]1CC[C@@H](NC(=O)Cc2ccccn2)[C@@H](CO)O1)c1ccccc1` as the molecule, how does the lysis activity read?
Its lysis activity is 105% (active).
